Runt-CBFb FRET: inhibitors of RUNX1 Runt–CBFb binding, primary screen, biochemical, FRET, Cerulean-Runt, Venus-CBFb, uHTS; Runt-related transcription factor 1 (Homo sapiens) + Core-binding factor subunit beta …; Cerulean-Runt/Venus-CBFb FRET ratio 530/480, 1 h; inhibition, % at 20 µM; 220,000 compounds, 0.46% hits; AID 1496, 2009;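 active = inhibition over about 50% at 20 µM in the single-dose screen, limit read from the data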;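 also: 0% = DMSO wells and 100% = excess unlabeled CBFb competitor control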
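System: Cerulean-labeled Runt domain protein | Quantity: 100 nM of each labeled protein | Schedule: 1 h compound exposure, room temperature | Detection: Fluorescence energy transfer, 422 nm excitation, 530/480 nm emission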
RanGTP-Impb inh: inhibitors of RanGTP-importin-beta interaction, primary screen, biochemical, FRET, CFP-Ran, YFP-importin-beta, homogeneous; Ran GTPase (GTP-bound) - importin-beta complex; cell-free CFP-Ran/YFP-importin-beta FRET ratio; inhibition, % (test concentration not listed); 300,000 compounds, 1.1% hits;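 active = more than half of the replicate wells show a fall in the fluorescence ratio signal beyond about 16%, limit read from the data, passing the limit was not always enough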;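 also: 0% = DMSO wells and 100% = Ran loaded with GDP instead of GTP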
Runt-SMMHC FRET: inhibitors of RUNX1 Runt–CBFb-SMMHC binding, primary screen, biochemical, FRET, Cerulean-Runt, Venus-CBFb-SMMHC, uHTS; Runt-related transcription factor 1 (Homo sapiens) + Core-binding factor subunit beta …; Cerulean-Runt/Venus-CBFb-SMMHC FRET ratio 530/480, 1 h; inhibition, % at 20 µM; 220,000 compounds, 0.74% hits;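 active = mean inhibition across duplicate retests at 20 µM reaching about 50%, limit read from the data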;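 also: 0% = DMSO wells and 100% = wells with excess untagged CBFb-SMMHC; inhibitors lower the FRET ratio by blocking Runt binding to CBFb-SMMHC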
TbHK1 inh: Trypanosoma brucei hexokinase 1 inhibitors, primary screen, biochemical, G6PDH-coupled NADH absorbance, MLSCN library; recombinant TbHK1, G6PDH-coupled NADH A340; inhibition, % at 10 µM; 220,000 compounds, 0.11% hits; AID 1430, 2008;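 active = inhibition of 50% or more in the single-dose primary screen; inactive = inhibition below 50%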
Hck-Nef inh: inhibitors of Nef-activated human Hck kinase, primary screen, biochemical, Z-Lyte FRET, 384-well, Hck-YEEI; Tyrosine-protein kinase HCK (Homo sapiens), P08631; inhibition, % at 20 µM; 220,000 compounds, 0.68% hits; AID 463187, 2010; Recombinant Hck-YEEI plus Nef, Z-Lyte FRET kinase assay;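 active = Hck-Nef kinase inhibition above about 50%, limit read from the data; inactive = inhibition below that limit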;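 also: 0% = DMSO with Hck plus Nef and 100% = Hck alone without Nef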
Target sequence (P08631 whole entry, looked up): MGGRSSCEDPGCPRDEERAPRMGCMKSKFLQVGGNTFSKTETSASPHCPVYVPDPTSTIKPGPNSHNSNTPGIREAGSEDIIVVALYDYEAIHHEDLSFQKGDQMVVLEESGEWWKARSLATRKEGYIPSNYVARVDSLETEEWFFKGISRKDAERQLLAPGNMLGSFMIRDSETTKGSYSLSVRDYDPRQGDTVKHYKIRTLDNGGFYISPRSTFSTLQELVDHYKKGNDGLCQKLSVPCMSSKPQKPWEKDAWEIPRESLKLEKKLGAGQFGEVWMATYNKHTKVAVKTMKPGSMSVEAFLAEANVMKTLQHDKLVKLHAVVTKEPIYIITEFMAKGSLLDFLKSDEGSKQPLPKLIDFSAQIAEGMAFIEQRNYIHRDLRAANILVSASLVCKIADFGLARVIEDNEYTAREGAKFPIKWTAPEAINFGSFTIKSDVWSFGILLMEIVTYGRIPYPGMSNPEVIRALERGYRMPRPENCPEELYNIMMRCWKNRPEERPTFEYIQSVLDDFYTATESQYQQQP
14-3-3 Bad PPI: inhibitors of 14-3-3 zeta/Bad binding, primary screen, biochemical, TR-FRET, bovine 14-3-3 zeta | AID 781, 2007 | TR-FRET 14-3-3zeta/Dy647-pBad peptide displacement, 1 h | inhibition, % at 21.7 µM | 14-3-3 protein zeta/delta (Bos taurus), P63103 | 220,000 compounds, 0.71% hits;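 active = inhibition above about 70%, limit read from the data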;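 also: 0% = full 14-3-3 plus peptide FRET controls and 100% = background without 14-3-3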
G6PDH counter: Leuconostoc G6PDH inhibition, confirmation, counter-screen for TbHK1 inhibitor project, biochemical, DPI cherry-picked compounds, single concentration. shares compounds with TbHK1 inh. purified G6PDH, NADH absorbance, 1 h. inhibition, % at 10 µM. 210 compounds, 7% hits. AID 2516, 2010;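 active = at least 50% inhibition in the glucose-6-phosphate dehydrogenase coupled counterscreen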
TbHK1 rescreen: TbHK1 inhibitor retest, confirmation, biochemical, DPI cherry-picked primary actives. shares compounds with TbHK1 inh. recombinant TbHK1, G6PDH-coupled NADH A340 absorbance. inhibition, % at 10 µM. 210 compounds, 10% hits;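 active = inhibition of at least 50% in both of the two screening runs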;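 also: 0% and 100% set by the maximum and minimum signal control wells on each plate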
The depositor's hits bear a star; ? = inconclusive; nt = not tested or not shown; [ ] = dose if it differs, or a comment. Sampled rows, rich in hits. Any-hit rate of the full collection: about 2.2%.

SMILES	Runt-CBFb FRET	RanGTP-Impb inh	Runt-SMMHC FRET	TbHK1 inh	Hck-Nef inh	14-3-3 Bad PPI	G6PDH counter	TbHK1 rescreen
Cc1cccc(NC(=S)NNC(=O)c2cc3c(s2)CCC(C)C3)c1C (stereo not given)	-1	-3	0	71*	3	-1	-34	-1
O=C(c1ccncc1)N1CCN(c2ccc(F)cc2)CC1	2	6	-1	0	1	-10	nt	nt
COC(=O)c1c(C)[nH]c(C(=O)CSc2ccc(Cl)cc2)c1C	0	-4	4	50*	-1	-1	-6	-11
CCCNC(=O)c1c(NC(=O)C2COc3ccccc3O2)sc2c1CCCC2 (stereo not given)	-2	5	3	10	2	-5	nt	nt
Cn1cnnc1SCC(=O)c1c(N)n(Cc2ccccc2)c(=O)n(C)c1=O	0	1	-1	0	19	-8	nt	nt
COc1cc(-c2noc(CCC(=O)Nc3cccnc3)n2)cc(OC)c1OC	0	5	0	54*	1	5	-9	1
NC(=O)SC/C(=N\S(=O)(=O)c1ccccc1)Nc1ccccc1	-2	nt	2	58*	4	-11	0	2
COC(=O)c1c(NC(=O)c2ccccc2C(=O)O)sc2c1CCC2	nt	2	nt	nt	nt	nt	nt	nt
NS(=O)(=O)c1ccc(NC(=S)NCc2cccc(Cl)c2)cc1	6	0	-2	1	0	3	nt	nt
COc1cccc(NC(=O)Nc2cc(C(=O)O)ccc2N2CC3CC(C2)c2cccc(=O)n2C3)c1 (stereo not given)	nt	3	nt	nt	nt	nt	nt	nt
CCOC(=O)N1CCN(C(=O)C2CCN(S(=O)(=O)N3CCCC3)CC2)CC1	1	3	1	58*	0	-8	-6	5
COc1ccc(Cn2c(=O)cc(N)n(-c3ccccc3C)c2=O)cc1	-2	-2	-1	-3	-15	97*	nt	nt
Cc1oc(-c2ccccc2F)nc1CSCC(=O)NCc1ccc2c(c1)OCO2	-1	-2	5	61*	5	5	-21	0
CCN(CC)S(=O)(=O)c1ccc(C(=O)NCc2n[nH]c(=S)n2Cc2ccccc2)cc1	1	1	-2	61*	7	33	-12	5
COCCCNC(=O)c1c(N)n(-c2ccc3c(c2)OCO3)c2nc3ccccc3nc12	1	5	9	-16	12	nt	nt	nt
COc1ccc(N2C(=O)CC2(C#N)c2ccc(OCc3ccccc3)cc2)cc1 (stereo not given)	-2	1	-1	30	2	-6	nt	nt
CC1(C)OC(=O)C(=CNc2ncccn2)C(=O)O1	0	-1	4	52*	4	-6	-27	-25
CCCCc1ccc(NC(=S)Nc2ccc(Cl)c(S(=O)(=O)N(C)C)c2)cc1	9	2	7	22	7	-4	nt	nt
CC1SCC(NC(=O)c2ccc(Cl)cc2)CS1 (stereo not given)	1	2	-5	51*	2	2	-1	0
O=C(CCCc1nc2ccccc2s1)Nc1ccc(N2CCOCC2)cc1	-1	-2	2	6	18	16	nt	nt
O=C(NC1CCCCC1)C1CCN(S(=O)(=O)N2CCOCC2)CC1	-1	?	-2	58*	3	-3	-13	2
CCCCn1c(NC(=S)Nc2ccccc2)nc2ccccc21	2	0	4	62*	2	-16	-33	-37
O=[N+]([O-])c1cc(/C=N\Nc2nccs2)ccc1O	28	4	11	50*	1	75*[fluorescence artefact?]	-65	56*
CCN(CC)CCCN1C(=O)c2oc3ccccc3c(=O)c2C1c1cccnc1 (stereo not given)	1	4	-2	54*	16	5	-17	-10
Cc1cccc(C)c1NC(=O)CSc1nnc(-c2ccoc2C)n1C	-1	-3	1	67*	7	-6	3	-2
SMILES	Runt-CBFb FRET	RanGTP-Impb inh	Runt-SMMHC FRET	TbHK1 inh	Hck-Nef inh	14-3-3 Bad PPI	G6PDH counter	TbHK1 rescreen
O=C1CCc2cc(NS(=O)(=O)c3ccc([N+](=O)[O-])cc3)cc3c2N1CCC3	nt	0	nt	nt	nt	nt	nt	nt
OC(CNCc1ccccc1Cl)C(F)(F)F (stereo not given)	0	2	4	-1	12	82*	nt	nt
O=C(C1CCN(S(=O)(=O)c2cccc3nsnc23)CC1)N1CCc2ccccc2C1	-2	3	4	54*	10	-11	-30	-19
O=C(OCCN1C(=O)c2ccccc2C1=O)c1cnccn1	-2	-3	-2	51*	4	1	-13	-1
COc1ccc(NC(=O)C2Cc3ccccc3O/C2=N\O)cc1 (stereo not given)	nt	1	nt	nt	nt	nt	nt	nt
Cc1ccc(S(=O)(=O)NNC(=S)NC(=O)c2ccc([N+](=O)[O-])cc2)cc1	16	-1	6	78*	18	-11	-26	10
NC(=O)COc1ccc(-n2cnnn2)cc1	-2	-1	5	-1	19	8	nt	nt
CCOc1ccc(Nc2nc3c(C)cccc3cc2C#N)cc1	nt	-13	nt	nt	nt	nt	nt	nt
CC(=O)Nc1nn(C)c2nc3cc(C)ccc3cc12	-2	9	-8	-13	10	11	nt	nt
O=C(NCC(O)c1ccccc1)c1ccc(Cl)c(S(=O)(=O)N2CCCCC2)c1 (stereo not given)	nt	-2	nt	nt	nt	nt	nt	nt
Cc1c(O)ccc2c(CC(=O)N[C@@H](Cc3c[nH]c4ccccc34)C(=O)O)cc(=O)oc12	nt	21*	nt	nt	nt	nt	nt	nt
COc1cc(/C=C(\C#N)c2nc3c(s2)CCCC3)ccc1O	-78	-47	-261	54*	-2	37	-48	88*
O=C(NCCCN1CCOCC1)C(=O)NCc1ccccc1	0	-1	-1	4	13	-3	nt	nt

Assay outcomes deposited in PubChem BioAssay by several laboratories.
